Calls of active or inactive are those of the source.
Columns and labels:
Format in all cases: functional, organism-based
[1] = tested on: Candida albicans; test: Antifungal activity against Candida albicans ATCC 10231 at 0.98 to 250 ug/mL after 48 hrs by NCCLS broth microdilution method
Procedure, shortened: (§1)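 Yeast MIC by NCCLS M27-A3 broth microdilution in RPMI-1640 buffered to pH 7.0 with MOPS. Twofold dilutions of 250–0.98 µg/mL, final DMSO ≤1%. Inoculum 1–5 × 10³ CFU/mL. Incubated at 30 °C in a moist dark chamber. Read visually at 48 h. MIC100 is the lowest concentration with no visible growth versus drug-free control.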

[2] = tested on: Aspergillus flavus; test: Antifungal activity against Aspergillus flavus ATCC 9170 at 0.98 to 250 ug/mL by NCCLS broth microdilution method
Procedure, shortened: (§2)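 MIC by broth microdilution per NCCLS M27-A3/M38-A2 in RPMI-1640 buffered to pH 7.0 with MOPS. Twofold dilutions from 250–0.98 µg/mL, final DMSO ≤1%. Inoculum 1–5 × 10³ CFU/mL. Incubated in a moist dark chamber, 30 °C for Aspergillus and 28–30 °C for dermatophytes. Read visually when control growth allowed. Endpoint is the lowest concentration giving total inhibition of visible growth (MIC100).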

[3] = tested on: Trichophyton mentagrophytes; test: Antifungal activity against Trichophyton mentagrophytes ATCC 9972 at 0.98 to 250 ug/mL by NCCLS broth microdilution method; procedure, shortened: as §2
[4] = tested on: Trichophyton rubrum; test: Antifungal activity against Trichophyton rubrum CCC 110 at 0.98 to 250 ug/mL by NCCLS broth microdilution method; procedure, shortened: as §2
[5] = tested on: Aspergillus fumigatus; test: Antifungal activity against Aspergillus fumigatus ATCC 26934 at 0.98 to 250 ug/mL by NCCLS broth microdilution method; procedure, shortened: as §2
[6] = tested on: Candida tropicalis; test: Antifungal activity against Candida tropicalis at 0.98 to 250 ug/mL after 48 hrs by NCCLS broth microdilution method; procedure, shortened: as §1
[7] = tested on: Aspergillus niger; test: Antifungal activity against Aspergillus niger ATCC 9029 at 0.98 to 250 ug/mL by NCCLS broth microdilution method; procedure, shortened: as §2
[8] = tested on: Nannizzia gypsea; test: Antifungal activity against Microsporum gypseum CCC 115 at 0.98 to 250 ug/mL by NCCLS broth microdilution method; procedure, shortened: as §2
[9] = tested on: Cryptococcus neoformans; test: Antifungal activity against Cryptococcus neoformans ATCC 32264 at 0.98 to 250 ug/mL after 48 hrs by NCCLS broth microdilution method; procedure, shortened: as §1

Measured: Activity

C[C@@H]1Nc2nc(N)nc(OCC3CCCCC3)c2NC1=O
inactive: all assays above

CCOC(=O)[C@H](C)Nc1nc(N)nc(OCC2CCCCC2)c1N=O
inactive: all assays above

COc1nc(N)c(N=O)c(N2CCCC2)n1
inactive: all assays above

COc1nc(NCCO)nc(Nc2ccccc2)c1N=O
inactive: all assays above

CC(C)Nc1nc(N)nc(Nc2cccc(Cl)c2)c1N=O
inactive: all assays above

COc1nc(N)nc2c1NC(=O)CCN2
inactive: all assays above

COc1nc(N)nc(NCCO)c1N=O
inactive: all assays above

COc1nc(N)nc(OC)c1N=O
inactive: all assays above

COc1nc(N)c(N=O)c(=O)n1Cc1ccccc1
inactive: all assays above

Nc1nc(OCC2CCCCC2)c(N=O)c(OCC2CCCCC2)n1
inactive: all assays above

Nc1nc(NC23CC4CC(CC(C4)C2)C3)c(N=O)c(=O)[nH]1
inactive: all assays above

CCOC(=O)C(Cc1ccccc1)Nc1nc(N)nc(OC)c1N=O (stereo not given)
inactive: all assays above

Nc1nc(NC2CCCCC2)c(N=O)c(N2CCCCCCCC2)n1
inactive: all assays above

COc1nc(N)nc(NC23CC4CC(CC(C4)C2)C3)c1N=O
inactive: all assays above

COc1nc(NCCOC(C)=O)nc(Nc2ccccc2)c1N=O
inactive: all assays above
